Activity calls are given as the source filed them. The rule behind the calls is not given here.
What was measured:
[1] = biological target: Urokinase-type plasminogen activator (Homo sapiens, UniProt P00749); experiment: Inhibition of urokinase-type plasminogen activator using Glt-Gly-Arg-AMC as substrate by spectrofluorometry
[2] = biological target: Tissue-type plasminogen activator (Homo sapiens, UniProt P00750); experiment: Inhibition of tPA using CH3SO2-D-HHT-Gly-Arg-pNA as substrate by spectrophotometry
U-87MG ATCC = experiment: Cytotoxicity against human U87 cells by lactate dehydrogenase assay; assay type: functional, cell-based
Procedure, shortened: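 Cytotoxicity was read as release of cytosolic LDH from dying cells, following the kit manufacturer's protocol.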

[3] = Inhibition of trypsin using tosyl-Gly-Pro-Lys-pNA as substrate by spectrophotometry
[4] = Cytotoxicity against human U87 cells at 250 uM after 24 hrs by lactate dehydrogenase assay; assay type: functional, U-87MG ATCC
Procedure, shortened: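 Human U87 glioma cells seeded at ten thousand per well and exposed to drug for 24–48 h at 37°C under 5% CO2. Cell death was read as cytosolic lactate dehydrogenase released from dying cells, assayed following the kit manufacturer's protocol.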

Plasminogen = Plasminogen (Homo sapiens, UniProt P00747); experiment: Inhibition of plasmin using tosyl-Gly-Pro-Lys-pNA as substrate by spectrophotometry
[5] = Cytotoxicity against human U87 cells at 100 uM after 72 hrs by lactate dehydrogenase assay; assay type: functional, U-87MG ATCC; conditions: in the assay text read “24 hrs” for “72 hrs”
Procedure, shortened: (§1)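 Cell death was scored as cytosolic LDH released into the medium, using the kit manufacturer's LDH protocol.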

[6] = Cytotoxicity against human U87 cells at 250 uM after 72 hrs by lactate dehydrogenase assay; assay type: functional, U-87MG ATCC; procedure, shortened: as §1

Chain of Tissue-type plasminogen activator (P00750 whole entry): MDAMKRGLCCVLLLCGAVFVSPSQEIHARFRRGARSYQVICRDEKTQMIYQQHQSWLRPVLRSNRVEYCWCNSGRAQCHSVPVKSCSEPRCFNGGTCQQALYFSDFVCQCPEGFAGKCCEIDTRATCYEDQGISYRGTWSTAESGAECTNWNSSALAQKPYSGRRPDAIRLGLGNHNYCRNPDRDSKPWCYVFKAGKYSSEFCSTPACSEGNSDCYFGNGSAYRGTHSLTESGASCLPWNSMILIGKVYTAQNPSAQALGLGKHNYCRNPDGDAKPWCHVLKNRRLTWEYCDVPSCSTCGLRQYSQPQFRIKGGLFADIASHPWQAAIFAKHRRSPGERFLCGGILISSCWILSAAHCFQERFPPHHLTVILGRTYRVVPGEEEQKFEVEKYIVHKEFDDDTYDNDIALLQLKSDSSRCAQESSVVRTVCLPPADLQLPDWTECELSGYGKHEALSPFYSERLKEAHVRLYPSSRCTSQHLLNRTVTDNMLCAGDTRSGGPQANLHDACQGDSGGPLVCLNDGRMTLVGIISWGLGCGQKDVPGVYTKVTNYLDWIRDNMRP
Chain of Plasminogen (P00747 97-580 limits assumed): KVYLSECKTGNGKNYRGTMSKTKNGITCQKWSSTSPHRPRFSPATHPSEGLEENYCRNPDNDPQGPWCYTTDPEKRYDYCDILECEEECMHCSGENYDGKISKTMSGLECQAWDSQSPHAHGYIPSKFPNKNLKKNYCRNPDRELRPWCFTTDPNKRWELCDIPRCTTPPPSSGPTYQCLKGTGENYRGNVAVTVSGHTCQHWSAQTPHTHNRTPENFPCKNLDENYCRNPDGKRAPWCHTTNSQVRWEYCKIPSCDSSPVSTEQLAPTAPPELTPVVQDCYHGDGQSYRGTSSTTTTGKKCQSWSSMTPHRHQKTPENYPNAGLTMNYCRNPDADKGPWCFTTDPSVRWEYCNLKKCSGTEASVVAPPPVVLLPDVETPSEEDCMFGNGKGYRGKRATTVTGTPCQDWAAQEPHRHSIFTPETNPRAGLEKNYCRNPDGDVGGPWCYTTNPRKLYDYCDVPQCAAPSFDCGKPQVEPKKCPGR
Chain of Plasminogen (P00747 581-810 limits assumed): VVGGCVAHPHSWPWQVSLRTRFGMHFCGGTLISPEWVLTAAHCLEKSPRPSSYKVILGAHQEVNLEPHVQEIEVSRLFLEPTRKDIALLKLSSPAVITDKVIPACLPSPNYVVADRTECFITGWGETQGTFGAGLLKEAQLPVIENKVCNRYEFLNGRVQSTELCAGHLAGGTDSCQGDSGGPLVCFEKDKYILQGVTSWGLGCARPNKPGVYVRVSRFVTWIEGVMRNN

Compound | IC50 [1] [µM] | IC50 [2] [µM] | IC50 [3] [µM] | IC50 (Plasminogen) [µM] | Activity (U-87MG ATCC) | Activity [4] [%] | Activity [5] [%] | Activity [6] [%]
N/C(=N\O)c1ncc(NCC(=O)O)nc1N | – | – | > 250 | – | inactive | – | – | –
N=C(N)NC(=O)c1nc(Cl)c(N)nc1N [AMILORIDE] | – | 220 | > 250 | > 250 | – | 50 | – | –
NC(N)=NC(=O)c1ncc(NCC(=O)O)nc1N | 47 | > 250 | > 250 | > 250 | inactive | – | – | –
NC(=O)c1nc(Cl)c(NCC(=O)OCc2ccccc2)nc1N | 69 | > 250 | > 250 | – | – | – | – | –
NC(N)=NC(=O)c1nc(Cl)c(NCC(=O)OCc2ccccc2)nc1N | 3 | > 190 | > 250 | > 250 | – | – | 50 | –
N/C(=N\O)c1nc(Cl)c(NCC(=O)OCc2ccccc2)nc1N | – | – | > 250 | – | inactive | – | – | –

More lines, main results first:

IC50 [1] [µM] | IC50 [2] [µM] | IC50 [3] [µM] | IC50 (Plasminogen) [µM] | Compound | Activity (U-87MG ATCC) | Activity [4] [%] | Activity [5] [%] | Activity [6] [%]
279 | > 250 | – | – | N=C(NO)c1ncc(NCC(=O)O)nc1N | – | – | – | –
231 | > 250 | – | > 250 | N=C(NO)c1nc(Cl)c(NCC(=O)O)nc1N | – | – | – | –
74 | 200 | – | > 250 | N=C(NO)c1nc(Cl)c(NCC(=O)OCc2ccccc2)nc1N | – | – | – | –
212 | > 250 | > 250 | > 250 | N=C(N)c1ncc(NCC(=O)O)nc1N | inactive | – | – | –
17 | > 250 | > 250 | > 250 | N=C(N)NC(=O)c1nc(Cl)c(NCC(=O)O)nc1N | inactive | – | – | –
– | – | > 250 | – | N/C(=N\O)c1nc(Cl)c(NCC(=O)O)nc1N | inactive | – | – | –
237 | > 250 | > 250 | – | N=C(N)c1nc(Cl)c(NCC(=O)O)nc1N | inactive | – | – | –
4 | 200 | > 250 | > 250 | N=C(N)c1nc(Cl)c(NCC(=O)OCc2ccccc2)nc1N | – | – | – | 50
